In the library only some 4.1% were active in any assay of this set; here they are far more common.
KCNQ1 block – inhibitors of human KCNQ1 channel, primary screen, cell-based, thallium flux, high-throughput; Potassium voltage-gated channel subfamily KQT member 1 (Homo sapiens), P51787; CHO-K1 KCNQ1, FluxOR thallium flux fluorescence; active compounds read high; B-score at 10 µM; actives 1.3% (n = 310,000); AID 2642, 2010;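 active = compounds whose thallium flux B-score, printed positive for inhibition, exceeds three library SD while starting fluorescence stays within three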;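 note: channel opened by potassium depolarization with thallium stimulus after 20 min compound exposure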
hERG protect – hERG rescue from dofetilide block, primary screen, cell-based, CHO-hERG, FluxOR thallium flux, dofetilide IC70; Voltage-gated inwardly rectifying potassium channel KCNH2 (Homo sapiens), Q12809; dofetilide IC70 present; actives 0.51% (n = 310,000); AID 1511, 2009; activation (rescue from dofetilide block), less the hit threshold, % at 10 µM;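 active = activation above the mean of controls blocked by dofetilide plus 5 SD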;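 note: thallium influx through hERG after potassium depolarization seen as dye fluorescence rise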
KCNQ1 act – potentiators or activators of KCNQ1 channel, primary screen, cell-based, thallium flux, high-throughput. B-score at 10 µM. CHO-K1 KCNQ1, thallium flux FluxOR fluorescence; active compounds read high. actives 0.35% (n = 310,000). Potassium voltage-gated channel subfamily KQT member 1 (Homo sapiens), P51787;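 active = fluorescence ratio B-score, a plate-corrected score, at least three library SD, with initial intensity B-score within 5 SD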
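Material: CHO-K1 cells stably expressing KCNQ1. Medium: assay buffer for compound exposure, DMSO matched across wells. Reagent: K+/Tl+ depolarizing stimulus. Compound dosing: single-concentration screen. Times: 37 °C overnight plating, 90-min dark dye load, 20-min compound pretreatment. Technique: FluxOR Tl+ flux fluorescence.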
Cl transport mod – KCC2 cotransporter modulators, thallium flux, primary screen, cell-based, HEK293 KCC2, FluoZin-2 fluorescence, MLSMR. Solute carrier family 12 member 5 (Homo sapiens), Q9H2X9. KCC2 cells, thallium flux FluoZin-2 fluorescence. B-score of Tl+ flux slope (higher = more flux/activation; lower = inhibition) at 10 µM. actives 2.2% (n = 190,000). AID 1456, 2008;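 active = thallium flux slope and its plate-corrected score both differing from the plate sample mean at a set confidence after two filtering rounds, in either direction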;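 note: slope of fluorescence scaled to starting intensity during 10 to 20 s after thallium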
KCNK9 block – KCNK9 potassium channel inhibitors, primary screen, HEK293 cells, thallium flux. Potassium channel subfamily K member 9 (Homo sapiens), Q9NPC2. FluxOR thallium flux fluorescence; active compounds read low. B-score at 10 µM. actives 1.2% (n = 310,000);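 active = ratio B-score over 3 SD below the library mean, with starting fluorescence within 5 SD of its mean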;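 note: negative B-score means less thallium flux so channel inhibition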
Target sequence (Q9NPC2 whole entry, looked up): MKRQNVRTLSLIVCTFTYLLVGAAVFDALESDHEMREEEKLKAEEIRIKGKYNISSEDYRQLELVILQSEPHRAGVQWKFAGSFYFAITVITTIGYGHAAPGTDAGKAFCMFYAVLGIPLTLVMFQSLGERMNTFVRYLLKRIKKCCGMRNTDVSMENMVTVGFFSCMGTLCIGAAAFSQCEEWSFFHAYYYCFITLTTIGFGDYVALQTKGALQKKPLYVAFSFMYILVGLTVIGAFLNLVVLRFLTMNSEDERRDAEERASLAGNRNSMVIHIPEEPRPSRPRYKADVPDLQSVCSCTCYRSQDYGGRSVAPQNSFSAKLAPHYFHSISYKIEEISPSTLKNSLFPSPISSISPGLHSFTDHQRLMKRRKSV
KCNK3 inh – human KCNK3 channel inhibitors, primary screen, CHO cells, FluxOR thallium flux, B-score | B-score at 10 µM | actives 0.84% (n = 340,000) | FluxOR fluorescence; active compounds read low | Potassium channel subfamily K member 3 (Homo sapiens), O14649 | AID 602410, 2012;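 active = B-score under library mean minus 4 SD, starting fluorescence ratio at most library mean plus 5 SD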;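 note: more negative B-score means stronger inhibition of thallium flux through KCNK3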
Target sequence (O14649 whole entry, looked up): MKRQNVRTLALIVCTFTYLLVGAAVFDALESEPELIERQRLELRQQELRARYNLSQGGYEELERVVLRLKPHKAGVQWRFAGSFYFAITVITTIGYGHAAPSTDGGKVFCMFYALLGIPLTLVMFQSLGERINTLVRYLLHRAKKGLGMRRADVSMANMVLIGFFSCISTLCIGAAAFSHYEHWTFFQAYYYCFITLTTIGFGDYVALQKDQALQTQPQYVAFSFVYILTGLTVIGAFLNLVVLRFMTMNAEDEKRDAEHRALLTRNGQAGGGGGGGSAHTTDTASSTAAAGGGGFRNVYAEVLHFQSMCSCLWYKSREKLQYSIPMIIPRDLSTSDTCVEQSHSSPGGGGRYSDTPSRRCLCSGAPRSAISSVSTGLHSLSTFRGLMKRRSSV
KCC2 secondary – KCC2 modulators in sodium-free buffer, confirmation, cell-based, HEK293 KCC2, thallium flux, secondary assay. shares compounds with Cl transport mod. actives 15% (n = 3,700). normalised thallium flux (F/F0 slope) at 10 µM. AID 1713, 2009. FluoZin2 fluorescence; active compounds read high;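 active = thallium flux slope above the same plate's solvent-only control mean plus 3 SD; inconclusive = the two replicate wells disagree; inactive = no significant difference from solvent-only control wells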
KCC2 bumet counter – thallium flux persisting under bumetanide in KCC2 cells, confirmation, counter-screen for KCC2 modulator project, cell-based, HEK293 KCC2, FluoZin2, secondary assay 3; normalized thallium flux at 10 µM; actives 49% (n = 3,700); HEK293-KCC2 + bumetanide/ouabain; active compounds read high; shares compounds with Cl transport mod;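 active = thallium entry rate above the same plate's blocked-transporter control wells by more than 3 SD; inconclusive = the two repeat wells disagree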;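 note: raw slope of fluorescence over initial fluorescence between 10 and 20 s after thallium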
KCC2 secondary2 – KCC2 modulators without ouabain present, confirmation, cell-based, HEK293 KCC2, thallium flux, FluoZin2, secondary assay 2. normalized thallium flux at 10 µM. actives 23% (n = 3,700). thallium flux FluoZin2 fluorescence; actives lie on both sides; F/F0 rise rate, 10–20 s post-thallium. AID 1715, 2009. shares compounds with Cl transport mod;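 active = thallium flux slope more than 3 SD above or below the plate's solvent-only control mean, mostly below; inconclusive = the two repeat wells disagreed; inactive = no significant shift from solvent-only controls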;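 note: raw slope with 0.1% DMSO as baseline and bumetanide as block control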
HEK293 Tl flux – thallium flux modulation in parental HEK cells, confirmation, counter-screen for KCC2 modulator project, cell-based, counterscreen 1; HEK293 parental cells, thallium flux FluoZin2, ouabain; baseline-ratio fluorescence slope, 10–20 s after thallium; thallium flux rate (normalised fluorescence) at 10 µM; shares compounds with Cl transport mod; actives 46% (n = 3,700);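 active = thallium flux rate significantly above the same plate's solvent-only control wells, beyond their mean plus 3 SD; inconclusive = the two replicate wells gave conflicting results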
KCC2 retest ouab – KCC2 inhibitors and activators, ouabain retest, confirmation, HEK-KCC2 cells; shares compounds with Cl transport mod; HEK293-KCC2, thallium flux FluoZin2 fluorescence; bidirectional: low = inhibitor, high = activator; raw Tl+ flux slope (below DMSO = inhibition, above = activation) at 10 µM; actives 48% (n = 3,700);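 active = thallium flux slope beyond 3 SD from same-plate DMSO control mean in most replicates, usually higher, sometimes lower; inconclusive = repeat tests gave conflicting results; inactive = no significant difference from controls in most replicates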;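 note: slope of initial-normalized fluorescence between seconds 10 and 20 after thallium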
HEK counter2 – native HEK Tl+ uptake effects, second counter-screen – HEK cells, counterscreen 2, counter-screen for KCC2 modulator project, confirmation; shares compounds with Cl transport mod; actives 33% (n = 3,700); thallium flux slope at 10 µM; HEK293 parental, thallium flux FluoZin-2 fluorescence slope; AID 1718, 2009;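 active = thallium flux slope above the same plate's solvent-control mean plus 3 SD in both duplicate wells; inconclusive = duplicate wells that disagreed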;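 note: run without ouabain in cells lacking the KCC2 cotransporter; slope of fluorescence scaled to its starting value between 10 and 20 s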
An asterisk follows results filed as active; i = inactive; u = inconclusive; x = no result shown.

SMILES | KCNQ1 block | hERG protect | KCNQ1 act | Cl transport mod | KCNK9 block | KCNK3 inh | KCC2 secondary | KCC2 bumet counter | KCC2 secondary2 | HEK293 Tl flux | KCC2 retest ouab | HEK counter2
O=C(Nc1cccc2ccccc12)N1CCN(c2ncccn2)CC1 | i | -8.4 | i | -4.06* | i | i | 0.0111 | u | 0.0325 | 0.00843 | 0.0183 | 0.0106
NC(=O)c1c(NC(=O)CSc2nc3c(c(C(F)(F)F)n2)CCc2ccccc2-3)sc2c1CCCC2 | i | -11.9 | i | x | i | i | x | x | x | x | x | x
Cc1ccc(C(=O)NC(=S)NNC(=O)c2ccc([N+](=O)[O-])cc2)cc1 | i | -11.4 | i | x | i | i | x | x | x | x | x | x
O=C(CNC(=O)c1cccs1)NC1=NCCS1 | i | 2.3 | i | 2.86* | i | i | 0.00573 | 0.00491 | 0.0302 | 0.00799 | 0.0191 | 0.011
CC(NC(=O)c1ccnc(C(C)(C)C)c1)c1ccccc1 (stereo not given) | i | -13.1 | i | 0.552 | i | i | 0.0185 | u | u | 0.00709 | 0.0151 | 0.00941
O=C(CNS(=O)(=O)c1c(Cl)cccc1Cl)OCc1csc(-c2ccccc2)n1 | i | -7.7 | i | -4.09* | i | i | 0.0065 | 0.00424 | 0.0231* | u | 0.0146* | 0.00934
Cc1csc(NC(=O)CSc2nnc(-c3cccs3)n2C)n1 | i | -7.0 | i | -3.01* | i | i | 0.00779 | 0.00643 | 0.0324 | 0.00677 | 0.0204 | 0.0107
O=C(COC(=O)c1ccc(O)cc1O)NC(=O)NCc1ccccc1 | x | x | x | x | x | i | x | x | x | x | x | x
O=C(Nc1cccc(Cl)c1)N1CCN(Cc2ccccc2)CC1 | i | -6.4 | i | -4.62* | i | i | 0.00724 | 0.00543 | 0.0298 | 0.00723 | 0.0294* | u
NC(=S)NNC(=O)c1cccc(Cl)c1 | i | -8.6 | i | 5.63* | i | i | u | u | 0.0316 | 0.0101* | 0.0186 | u
COc1ccc(CNS(=O)(=O)c2ccc3c(c2)NC(=O)C(C)S3)cc1 (stereo not given) | i | -2.5 | i | x | i | i | x | x | x | x | x | x
Cc1cc([N+](=O)[O-])ccc1NCc1ccc2ccccc2c1 | i | -12.0 | i | -0.68 | i | i | x | x | x | x | x | x
CC1CCCC(NC(=O)COC(=O)CCSc2ccccc2)C1C (stereo not given) | i | -10.0 | i | x | i | i | 0.00755 | 0.00592 | 0.0338 | 0.0069 | 0.0175* | 0.0103
CCc1ccc(-c2cc(-c3n[nH]c(=S)n3CC)c3ccccc3n2)cc1 | i | -4.8 | i | 2.35 | i | x | x | x | x | x | x | x
O=C(NC(=S)N1CCCCC1)c1csc([N+](=O)[O-])c1 | i | -4.5 | i | 23.6* | i | i | 0.0224* | 0.0323* | 0.0354 | 0.0169* | u | 0.0132*
c1ccc(-n2c(-c3ccncc3)nnc2-c2ccco2)cc1 | i | -16.3 | i | x | i | i | 0.0169 | 0.00477 | 0.0294 | 0.00703 | 0.0159 | 0.0109
O=C(CCOc1ccccc1)Nc1ccccc1F | i | -2.6 | i | x | i | i | x | x | x | x | x | x
Cc1ccc(NC(=O)COc2ccc(Br)cc2CO)cc1S(=O)(=O)N1CCOCC1 | x | x | x | x | x | i | x | x | x | x | x | x
O=C(CN1C(=O)CSc2ccccc21)N1CCc2ccccc21 | i | -13.1 | i | -4.86* | i | i | 0.00698 | 0.00555 | 0.0322 | 0.00839 | 0.0138* | 0.0112
CCCCN(C(=O)Cc1ccc2c(c1)OCCO2)c1c(N)n(CCC)c(=O)[nH]c1=O | x | x | x | x | x | i | x | x | x | x | x | x
O=c1c2cc(Cl)ccc2nc(-c2ccccc2)n1O | i | 11.3* | 8* | 49.7* | i | i | 0.0315* | 0.0731* | 0.0331 | 0.0339* | 0.0516* | 0.0179*
Cc1ccc(S(=O)(=O)c2nc(C)oc2NCc2ccccc2)cc1 | i | -13.0 | i | x | i | x | 0.00599 | 0.00553 | 0.0333 | 0.0076 | u | 0.0112
O=C(N/N=C/c1cc(Br)c(Br)s1)c1ccncc1 | i | -7.5 | i | 6.51* | i | i | 0.0092 | 0.0145* | 0.036 | 0.00968* | u | 0.0111
CC1=NN(c2nc3ccccc3[nH]2)C(=O)C1Cc1ccccc1 (stereo not given) | i | 0.6 | i | 8.58* | i | i | 0.00756 | 0.0163* | 0.0374 | 0.0161* | 0.0273* | 0.0193*
CC(=O)c1c(C)nc(-c2ccc(Cl)cc2)nc1N=CN(C)C | i | -10.3 | i | x | i | i | 0.00535 | 0.00427 | 0.0326 | 0.00795 | 0.0192 | 0.0111
CC(C)Cn1cc(C(=O)N2CCN(c3ccccn3)CC2)c2c3ccccc3n(C)c2c1=O | i | -26.8 | i | x | i | i | 0.00903 | 0.00588 | 0.0302 | 0.00681 | 0.034 | 0.01
CCOC(=O)c1ccccc1NC(=O)C1COc2ccccc2O1 (stereo not given) | i | -8.9 | i | -5.18* | i | i | 0.00937 | 0.00479 | 0.0296 | 0.00656 | 0.0243 | 0.00966
Cc1sc(N)nc1-c1ccc(Oc2ccccc2)cc1 | i | -11.7 | i | x | i | i | x | x | x | x | x | x
Cc1cc(C)c(S(=O)(=O)c2cccc(Br)c2C)c(=O)[nH]1 | i | -3.2 | i | x | i | i | x | x | x | x | x | x
